Experiments:
[1] = biological target: Serine/threonine-protein kinase PLK1 (Homo sapiens, UniProt P53350); experiment: Inhibition of human PLK1 expressed in baculovirus infected in Trichoplusia ni cells using Biotin-Ahx-SFNDTLDFD as substrate in presence of ATP by TopCount scintillation proximity assay; parameters: species or system Trichoplusia ni cell
Procedure, shortened: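 Baculovirus-expressed PLK1 kinase domain (2 nmol/L) in 25 mmol/L HEPES pH 7.2, 15 mmol/L MgCl2, 1 μmol/L ATP plus [γ-33P]ATP, 1 μmol/L biotinylated peptide substrate, BSA and DTT; 1–1.5 h at 22°C. Stopped with EDTA/streptavidin SPA beads. Signal above EDTA background converted to percent inhibition versus DMSO-only wells.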

[2] = biological target: Vascular endothelial growth factor receptor 2 (Homo sapiens, UniProt P35968); experiment: Inhibition of VEGFR2 (unknown origin)
Vascular endothelial growth factor receptor 2, sequence (P35968 whole entry): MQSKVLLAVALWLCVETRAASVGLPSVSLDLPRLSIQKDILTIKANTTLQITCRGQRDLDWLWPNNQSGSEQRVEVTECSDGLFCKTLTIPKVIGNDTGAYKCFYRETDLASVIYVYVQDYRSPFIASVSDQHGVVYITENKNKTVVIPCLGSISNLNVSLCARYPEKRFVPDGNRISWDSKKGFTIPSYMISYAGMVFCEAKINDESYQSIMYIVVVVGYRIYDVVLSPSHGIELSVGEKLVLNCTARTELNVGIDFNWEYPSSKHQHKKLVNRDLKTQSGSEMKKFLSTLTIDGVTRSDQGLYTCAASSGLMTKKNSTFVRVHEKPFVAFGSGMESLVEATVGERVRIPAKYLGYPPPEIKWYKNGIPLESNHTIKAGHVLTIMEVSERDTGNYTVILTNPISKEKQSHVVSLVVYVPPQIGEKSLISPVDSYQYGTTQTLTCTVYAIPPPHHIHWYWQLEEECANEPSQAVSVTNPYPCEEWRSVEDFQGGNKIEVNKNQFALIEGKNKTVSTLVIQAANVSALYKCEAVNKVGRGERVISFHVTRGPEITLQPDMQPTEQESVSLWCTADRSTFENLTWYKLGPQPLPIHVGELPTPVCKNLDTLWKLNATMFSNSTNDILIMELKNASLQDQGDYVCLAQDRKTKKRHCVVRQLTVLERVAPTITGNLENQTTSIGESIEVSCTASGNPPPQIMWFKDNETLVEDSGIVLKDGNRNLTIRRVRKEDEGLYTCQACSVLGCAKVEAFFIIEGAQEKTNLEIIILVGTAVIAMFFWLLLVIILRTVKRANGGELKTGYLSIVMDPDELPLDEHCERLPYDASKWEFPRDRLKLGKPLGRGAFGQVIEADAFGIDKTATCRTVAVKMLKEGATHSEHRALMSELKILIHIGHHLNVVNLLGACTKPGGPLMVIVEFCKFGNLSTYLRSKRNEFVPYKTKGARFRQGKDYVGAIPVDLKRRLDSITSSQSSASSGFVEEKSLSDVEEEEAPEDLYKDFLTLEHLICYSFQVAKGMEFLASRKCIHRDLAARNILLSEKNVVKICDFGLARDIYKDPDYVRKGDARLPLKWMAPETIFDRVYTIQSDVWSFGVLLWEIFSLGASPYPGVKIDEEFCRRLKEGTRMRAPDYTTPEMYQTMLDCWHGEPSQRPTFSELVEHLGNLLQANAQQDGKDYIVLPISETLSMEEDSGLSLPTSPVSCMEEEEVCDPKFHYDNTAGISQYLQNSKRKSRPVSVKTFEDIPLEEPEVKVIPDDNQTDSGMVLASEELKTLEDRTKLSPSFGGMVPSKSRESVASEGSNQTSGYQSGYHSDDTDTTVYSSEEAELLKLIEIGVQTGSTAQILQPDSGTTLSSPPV

[3] = biological target: Mitogen-activated protein kinase 14 (Homo sapiens, UniProt Q16539); experiment: Inhibition of p38alpha (unknown origin)
Mitogen-activated protein kinase 14, sequence (Q16539 whole entry): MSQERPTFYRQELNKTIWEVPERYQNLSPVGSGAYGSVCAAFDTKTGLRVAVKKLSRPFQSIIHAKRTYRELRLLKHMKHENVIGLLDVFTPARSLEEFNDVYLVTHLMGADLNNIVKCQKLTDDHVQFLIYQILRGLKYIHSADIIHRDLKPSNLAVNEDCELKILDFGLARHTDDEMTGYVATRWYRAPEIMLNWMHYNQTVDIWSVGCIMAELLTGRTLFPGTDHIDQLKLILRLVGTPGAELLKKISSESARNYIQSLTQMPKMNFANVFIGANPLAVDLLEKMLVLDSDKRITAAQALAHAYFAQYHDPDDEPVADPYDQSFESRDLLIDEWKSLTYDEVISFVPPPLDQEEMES

[4] = Inhibition of EGFR (unknown origin); parameters: species or system Homo sapiens
BT-474 = experiment: Antiproliferative activity against human BT-474 cells assessed as inhibition of cell growth; type: functional, cell-based
[5] = Selectivity ratio of IC50 for cytotoxicity against human HDF cells to IC50 for antiproliferative activity against human A549 cells; type: toxicity, cell-based; details: HDF cells versus A549 cells, read-out: Ratio IC50
[6] = Selectivity ratio of IC50 for cytotoxicity against human HDF cells to IC50 for antiproliferative activity against human NCI-N87 cells; type: toxicity, cell-based; details: HDF cells versus NCI-N87 cells, read-out: Ratio IC50
[7] = Selectivity ratio of IC50 for cytotoxicity against human HDF cells to IC50 for antiproliferative activity against human PC-3 cells; type: toxicity, cell-based; details: HDF cells versus PC-3 cells
[8] = Inhibition of p53-PLK1 in human HeLa cells assessed as inhibition of p53 phosphorylation at Ser15 residue by ELISA analysis; type: cell-based
Procedure, shortened: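 HeLa Tet-On cells carrying tet-inducible p53-PLK1 kinase-domain fusion (T210D), induced overnight with 125 ng/mL doxycycline; ten 3-fold dilutions (30–0.00152 μmol/L final, 0.3% DMSO, 5% serum) for 1 h. Lysates captured on anti-p53-coated plates overnight at 4°C; phospho-Ser15 and total p53 detected with HRP secondary/TMB, A450. IC50 from curve fit.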

NHDF [9] = experiment: Induction of cell cycle arrest in human HDF cells assessed as accumulation of cells at S phase at 3 micromol/L incubated for 24 hrs by propidium iodide staining based flow cytometry analysis (reference value: 13.2 %); type: toxicity; details: 3 µM, dose 3 µmol/L
Procedure, shortened: (§1)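 Cells seeded in six-well plates at densities that keep them in log growth (HDF 120,000, 60,000 or 30,000; H460 100,000, 50,000 or 25,000 per well for 24, 48 or 72 h). Treated with 1 or 3 μmol/L. Floating and adherent cells collected, ethanol-fixed, permeabilized with Triton X-100 and stained with propidium iodide. DNA content read by flow cytometry as % singlet cells.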

NHDF [10] = experiment: Induction of cell cycle arrest in human HDF cells assessed as accumulation of cells at G2-M phase at 3 micromol/L incubated for 24 hrs by propidium iodide staining based flow cytometry analysis (reference value: 22.6 %); type: toxicity; details: 3 µM, dose 3 µmol/L; procedure, shortened: as §1
NHDF [11] = experiment: Induction of cell cycle arrest in human HDF cells assessed as accumulation of cells at Sub-2N phase at 1 micromol/L incubated for 24 hrs by propidium iodide staining based flow cytometry analysis (reference value: 0.2 %); type: toxicity; details: 1 µM, dose 1 µmol/L; procedure, shortened: as §1
NHDF [12] = experiment: Induction of cell cycle arrest in human HDF cells assessed as accumulation of cells at >4N phase at 3 micromol/L incubated for 24 hrs by propidium iodide staining based flow cytometry analysis (reference value: 2.4 %); type: toxicity; details: 3 µM, dose 3 µmol/L; procedure, shortened: as §1
NHDF [13] = experiment: Induction of cell cycle arrest in human HDF cells assessed as accumulation of cells at S phase at 1 micromol/L incubated for 48 hrs by propidium iodide staining based flow cytometry analysis (reference value: 4.7 %); type: toxicity; details: 1 µM, dose 1 µmol/L; procedure, shortened: as §1
NHDF [14] = experiment: Induction of cell cycle arrest in human HDF cells assessed as accumulation of cells at G1 phase at 3 micromol/L incubated for 72 hrs by propidium iodide staining based flow cytometry analysis (reference value: 85.6 %); type: toxicity; details: 3 µM, dose 3 µmol/L; procedure, shortened: as §1
NHDF [15] = experiment: Induction of cell cycle arrest in human HDF cells assessed as accumulation of cells at S phase at 1 micromol/L incubated for 72 hrs by propidium iodide staining based flow cytometry analysis (reference value: 3.6 %); type: toxicity; details: 1 µM, dose 1 µmol/L; procedure, shortened: as §1
NHDF [16] = experiment: Induction of cell cycle arrest in human HDF cells assessed as accumulation of cells at S phase at 3 micromol/L incubated for 72 hrs by propidium iodide staining based flow cytometry analysis (reference value: 3.6 %); type: toxicity; details: 3 µM, dose 3 µmol/L; procedure, shortened: as §1
NHDF [17] = experiment: Induction of cell cycle arrest in human HDF cells assessed as accumulation of cells at G2-M phase at 1 micromol/L incubated for 72 hrs by propidium iodide staining based flow cytometry analysis (reference value: 8.2 %); type: toxicity; details: 1 µM, dose 1 µmol/L; procedure, shortened: as §1
NCI-H460 [18] = experiment: Induction of cell cycle arrest in human NCI-H460 cells assessed as accumulation of cells at G1 phase at 1 micromol/L incubated for 24 hrs by propidium iodide staining based flow cytometry analysis (reference value: 45.5 %); type: functional; details: dose 1 µmol/L, at 1 µM; procedure, shortened: as §1
NCI-H460 [19] = experiment: Induction of cell cycle arrest in human NCI-H460 cells assessed as accumulation of cells at G1 phase at 3 micromol/L incubated for 48 hrs by propidium iodide staining based flow cytometry analysis (reference value: 50.9 %); type: functional; details: dose 3 µmol/L, at 3 µM
NCI-H460 [20] = experiment: Induction of cell cycle arrest in human NCI-H460 cells assessed as accumulation of cells at S phase at 3 micromol/L incubated for 48 hrs by propidium iodide staining based flow cytometry analysis (reference value: 18.5 %); type: functional; details: dose 3 µmol/L, at 3 µM
NCI-H460 [21] = experiment: Induction of cell cycle arrest in human NCI-H460 cells assessed as accumulation of cells at Sub-2N phase at 1 micromol/L incubated for 48 hrs by propidium iodide staining based flow cytometry analysis (reference value: 2.5 %); type: functional; details: dose 1 µmol/L, at 1 µM
NCI-H460 [22] = experiment: Induction of cell cycle arrest in human NCI-H460 cells assessed as accumulation of cells at G1 phase at 3 micromol/L incubated for 72 hrs by propidium iodide staining based flow cytometry analysis (reference value: 58.2 %); type: functional; details: dose 3 µmol/L, at 3 µM
NCI-H460 [23] = experiment: Induction of cell cycle arrest in human NCI-H460 cells assessed as accumulation of cells at S phase at 1 micromol/L incubated for 72 hrs by propidium iodide staining based flow cytometry analysis (reference value: 17.8 %); type: functional; details: dose 1 µmol/L, at 1 µM
NCI-H460 [24] = experiment: Induction of cell cycle arrest in human NCI-H460 cells assessed as accumulation of cells at G2-M phase at 1 micromol/L incubated for 72 hrs by propidium iodide staining based flow cytometry analysis (reference value: 18.2 %); type: functional; details: dose 1 µmol/L
NCI-H460 [25] = experiment: Induction of cell cycle arrest in human NCI-H460 cells assessed as accumulation of cells at Sub-2N phase at 1 micromol/L incubated for 72 hrs by propidium iodide staining based flow cytometry analysis (reference value: 2.1 %); type: functional; details: dose 1 µmol/L, at 1 µM
NCI-H460 [26] = experiment: Induction of cell cycle arrest in human NCI-H460 cells assessed as accumulation of cells at >4N phase at 1 micromol/L incubated for 72 hrs by propidium iodide staining based flow cytometry analysis (reference value: 0.9 %); type: functional; details: dose 1 µmol/L, at 1 µM; procedure, shortened: as §1

Serine/threonine-protein kinase PLK1, sequence (P53350 whole entry, the tested form may be a part): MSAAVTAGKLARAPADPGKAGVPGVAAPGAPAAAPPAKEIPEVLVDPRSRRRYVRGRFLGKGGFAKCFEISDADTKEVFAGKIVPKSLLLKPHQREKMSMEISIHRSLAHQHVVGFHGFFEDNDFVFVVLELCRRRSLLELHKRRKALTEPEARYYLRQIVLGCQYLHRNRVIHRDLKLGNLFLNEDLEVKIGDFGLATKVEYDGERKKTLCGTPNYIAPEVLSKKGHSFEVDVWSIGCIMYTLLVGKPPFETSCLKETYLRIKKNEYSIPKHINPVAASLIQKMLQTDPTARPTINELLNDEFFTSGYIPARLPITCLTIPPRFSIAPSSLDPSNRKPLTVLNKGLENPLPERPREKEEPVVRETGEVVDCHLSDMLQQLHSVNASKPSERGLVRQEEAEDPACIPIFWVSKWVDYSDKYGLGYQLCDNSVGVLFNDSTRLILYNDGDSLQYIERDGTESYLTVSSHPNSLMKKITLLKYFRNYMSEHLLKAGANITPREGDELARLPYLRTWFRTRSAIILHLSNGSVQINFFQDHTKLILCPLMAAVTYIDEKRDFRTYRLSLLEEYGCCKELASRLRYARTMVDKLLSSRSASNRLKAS

COc1cc2ncn(-c3cc(OCc4ccccc4C(F)(F)F)c(C(N)=O)s3)c2cc1OC [GW843682X]
IC50 [1]: 2.2 nM | IC50 [2]: 360 nM | IC50 [3]: > 10000 nM | IC50 [4]: > 10000 nM | IC50 (BT-474): 570 nM | selectivity ratio [5]: > 10 | selectivity ratio [6]: > 10 | selectivity ratio [7]: 0.9 | IC50 [8]: 140 nM | Activity (NHDF [9]): 4.2% | Activity (NHDF [10]): 65.6% | Activity (NHDF [11]): 0.3% | Activity (NHDF [12]): 6% | Activity (NHDF [13]): 7.4% | Activity (NHDF [14]): 5.6% | Activity (NHDF [15]): 6.7% | Activity (NHDF [16]): 8% | Activity (NHDF [17]): 21.6% | Activity (NCI-H460 [18]): 27.3% | Activity (NCI-H460 [19]): 7.5% | Activity (NCI-H460 [20]): 8% | Activity (NCI-H460 [21]): 14.4% | Activity (NCI-H460 [22]): 3.7% | Activity (NCI-H460 [23]): 2.8% | Activity (NCI-H460 [24]): 10.6% | Activity (NCI-H460 [25]): 16% | Activity (NCI-H460 [26]): 58.6%

Source: ChEMBL document CHEMBL5661972, “In vitro biological activity of a novel small-molecule inhibitor of polo-like kinase 1” (Mol Cancer Ther, 2007)
